# How the values were obtained:
# [1] = tested on: JAK1; settings: GS‐829845 vs filgotinib; cited from earlier work
# [2] = phase 1 studies; cited from earlier work
# [3] = tested on: subjects with rheumatoid arthritis (RA); test: Exposure-safety analysis; assay type: in vivo, human; settings: up to week 52; for exposures (AUC0‐24) by presence or absence of the five most frequent TEAEs: nausea, nasopharyngitis, upper respiratory tract infection, headache, hypertension
# How it was run: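 Individual parent and metabolite exposures came from population PK models and were analysed separately for each analyte. Data were pooled from all five studies across all doses. Data collected after rerandomization and a switch of treatment group were excluded. Exposures were compared between subjects with and without each event (serious TEAEs, serious infections). Cmax was also evaluated.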
# [4] = cited from earlier work; for effect of moderate hepatic impairment on exposure (AUC and C max): compared with matched healthy controls
# [5] = tested on: JAK1‐related interleukin‐6 (IL‐6)‐induced phosphorylated signal transducer and activator of transcription 1 (pSTAT1); settings: cited from earlier work
# [6] = tested on: subjects with moderately to severely active rheumatoid arthritis (RA); test: Exposure-efficacy analysis; assay type: in vivo, human; settings: week 12; filgotinib 100 mg group
# How it was run: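 Individual exposures came from population PK models (nonlinear mixed-effects), built separately for parent and active metabolite. Parent and metabolite exposures were combined as AUCeff, weighted by relative JAK1 inhibition potency. Data were pooled from 3 phase 3 and 2 phase 2 studies: dosed subjects with ≥1 PopPK parameter, plus placebo at week 12. Binary response was fit by nonlinear logistic (Emax on logit) regression, with Clopper-Pearson binomial CIs.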
Structure (SMILES),"potency relative to the parent (JAK1 preferential inhibitor), fold less potent [1]",half‐life [2],exposures (AUC0‐24) by presence or absence of the five most frequent TEAEs [3],serious TEAEs and serious infections against exposures [3],exposure in elderly subjects (≥75 years) compared with younger subjects [4] [fold],"exposure in subjects with severe renal impairment (RI), fold higher [4] [fold]",effect of moderate hepatic impairment on exposure (AUC and C max) [4],maximum inhibition of pSTAT1 ([5]; plateaued at or above 200 mg total daily dose),intermediate inhibition of pSTAT1 ([5]; total daily dose of 100 mg),ACR20 response rate [6]
Nc1nc2cccc(-c3ccc(CN4CCS(=O)(=O)CC4)cc3)n2n1 [GS‐829845],approximately 10 fold,approximately 19 hours,similar,no exposure‐driven patterns were present,1.33,2.74,no clinically relevant effect,,,
O=C(Nc1nc2cccc(-c3ccc(CN4CCS(=O)(=O)CC4)cc3)n2n1)C1CC1 [filgotinib],,~7 h,similar,no exposure‐driven patterns were present,1.45,1.54,no clinically relevant effect,~ 78%,~ 47%,approximately 70%

# Reference: article PMC9305466 (British Journal of Clinical Pharmacology, 2022)
